Measurements taken from ChEMBL document CHEMBL1137992, “Long hydrocarbon chain keto diols and diacids that favorably alter lipid disorders in vivo” (J Med Chem, 2004).

Assays:
Rattus norvegicus [1] = test: Percentage change of triglycerides in obese female Zucker rats after 1 week of pre-treatment at a dose of 100 mg/kg/day; type: functional
How it was run: (§1)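 Female Zucker fatty rats [Crl:(Zuc)-faBR], 10–12 weeks old (400–500 g), acclimated 7 days and fed rodent chow. Dosed once daily by oral gavage in 20% EtOH/80% PEG-200 (v/v), at 0.25% of body weight, for 2 weeks. Blood taken after a 6-h fast: orbital plexus before dosing and at day 7, cardiac puncture at day 14. Serum lipoprotein cholesterol measured by Superose 6 gel filtration with on-line cholesterol detection. Values are % change from pretreatment, mean ± SEM.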

Rattus norvegicus [2] = test: Percentage change of triglycerides in obese female Zucker rats after 2 weeks of pre-treatment at a dose of 100 mg/kg/day; type: functional; how it was run: as §1
Rattus norvegicus [3] = test: Percentage change of HDL cholesterol levels in obese female Zucker rats after 1 week of pre-treatment at a dose of 100 mg/kg/day; type: functional
How it was run: (§2)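 Obese female Zucker fatty rats were gavaged once daily with 30 or 100 mg/kg/day in 20% EtOH/80% PEG-200 for 2 weeks. Sera were collected after a 6 h fast, before dosing, at 1 week (orbital plexus) and at 2 weeks (cardiac puncture). HDL-C was total cholesterol multiplied by HDL area fraction from gel-filtration lipoprotein profiles. Reported as % change from pretreatment ± SEM.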

Rattus norvegicus [4] = test: Percentage change of HDL cholesterol levels in obese female Zucker rats after 2 weeks of pre-treatment at a dose of 100 mg/kg/day; type: functional; how it was run: as §2
Rattus norvegicus [5] = test: Percentage change of non-HDL cholesterol levels in obese female Zucker rats after 1 week of pre-treatment at a dose of 100 mg/kg/day; type: functional; how it was run: as §1
Rattus norvegicus [6] = test: Percentage change of non-HDL cholesterol levels in obese female Zucker rats after 2 weeks of pre-treatment at a dose of 100 mg/kg/day; type: functional; how it was run: as §1
[7] = Concentration required for inhibition of lipid synthesis in primary cultures of rat hepatocytes at 300 uM; not active; type: functional; conditions: Hepatocyte
How it was run: (§3)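 Primary hepatocytes from male Sprague-Dawley rats (Seglen isolation), plated at 1.5×10^5 cells/cm² on collagen in serum-containing DMEM, switched to serum-free medium after 4 h, grown overnight to monolayers. Cells incubated 4 h with 0.25 μCi [1-14C]acetate/well (1 Ci/mol final) plus 0, 1, 3, 10, 30, 100 or 300 μM compound. Lipids extracted into scintillant and counted; IC50 taken from lipid synthesis rates.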

[8] = Concentration required for inhibition of lipid synthesis in primary cultures of rat hepatocytes; value ranges from 100-300 uM; type: functional, cell-based; conditions: Hepatocyte; how it was run: as §3
Rattus norvegicus [9] = test: Percentage change of triglycerides in obese female Zucker rats after 1 week of pre-treatment at a dose of 30 mg/kg/day; type: functional; how it was run: as §1
Rattus norvegicus [10] = test: Percentage change of triglycerides in obese female Zucker rats after 2 weeks of pre-treatment at a dose of 30 mg/kg/day; type: functional; how it was run: as §1
Rattus norvegicus [11] = test: Percentage change of HDL cholesterol levels in obese female Zucker rats after 1 week of pre-treatment at a dose of 30 mg/kg/day; type: functional; how it was run: as §2
Rattus norvegicus [12] = test: Percentage change of HDL cholesterol levels in obese female Zucker rats after 2 weeks of pre-treatment at a dose of 30 mg/kg/day; type: functional; how it was run: as §2
Rattus norvegicus [13] = test: Percentage change of non-HDL cholesterol levels in obese female Zucker rats after 1 week of pre-treatment at a dose of 30 mg/kg/day; type: functional; how it was run: as §1
Rattus norvegicus [14] = test: Percentage change of non-HDL cholesterol levels in obese female Zucker rats after 2 weeks of pre-treatment at a dose of 30 mg/kg/day; type: functional; how it was run: as §1
[15] = Concentration required for inhibition of lipid synthesis in primary cultures of rat hepatocytes; value ranges from 3-10 uM; type: functional, cell-based; conditions: Hepatocyte; how it was run: as §3
[16] = Concentration required for inhibition of lipid synthesis in primary cultures of rat hepatocytes; type: functional, cell-based; conditions: Hepatocyte; how it was run: as §3
Rattus norvegicus [17] = test: Percentage change of triglycerides in obese female Zucker rats after 1 week of pre-treatment at a dose of 59 mg/kg/day; type: functional; how it was run: as §1
Rattus norvegicus [18] = test: Percentage change of triglycerides in obese female Zucker rats after 2 weeks of pre-treatment at a dose of 59 mg/kg/day; type: functional; how it was run: as §1
Rattus norvegicus [19] = test: Percentage change of HDL cholesterol levels in obese female Zucker rats after 1 week of pre-treatment at a dose of […]; type: functional
Rattus norvegicus [20] = test: Percentage change of HDL cholesterol levels in obese female Zucker rats after 2 weeks of pre-treatment at a dose of 59 mg/kg/day; type: functional
Rattus norvegicus [21] = test: Percentage change of non-HDL cholesterol levels in obese female Zucker rats after 1 week of pre-treatment at a dose of 59 mg/kg/day; type: functional; how it was run: as §1
Rattus norvegicus [22] = test: Percentage change of non-HDL cholesterol levels in obese female Zucker rats after 2 weeks of pre-treatment at a dose of 59 mg/kg/day; type: functional; how it was run: as §1
Rattus norvegicus [23] = test: Percentage change of non-HDL cholesterol levels in obese female Zucker rats after 1 week of treatment at a dose of 100 mg/kg/day; type: functional; conditions: in the assay text read “30 mg/kg/day” for “100 mg/kg/day”; how it was run: as §1

Row | SMILES | Change (Rattus norvegicus [1]) [%] | Change (Rattus norvegicus [2]) [%] | Change (Rattus norvegicus [3]) [%] | Change (Rattus norvegicus [4]) [%] | Change (Rattus norvegicus [5]) [%] | Change (Rattus norvegicus [6]) [%] | IC50 [16] [µM] | other results
1 | CC(C)Cc1ccc(C(C)(CO)CCCCC(=O)CCCCC(C)(CO)c2ccc(CC(C)C)cc2)cc1 (stereo unspecified) | -10 | -15 | -5 | 6 | 27 | 34 |  | inhibition at 300 µM [7]: < 50%
2 | CC(CO)(CCCCC(=O)CCCCC(C)(CO)c1ccccc1)c1ccccc1 (stereo unspecified) |  |  |  |  |  |  |  | IC50 [8]: < 300 µM; Change (Rattus norvegicus [9]): -25%; Change (Rattus norvegicus [10]): 21%; Change (Rattus norvegicus [11]): 0%; Change (Rattus norvegicus [12]): -27%; Change (Rattus norvegicus [13]): -30%; Change (Rattus norvegicus [14]): 31%
3 | CC(C)(CO)CCCCC(=O)CCCC(C)(C)CO | -40 | -12 | 47 | 48 | -26 | 4 |  | IC50 [15]: < 10 µM
4 | CC(C)(CO)CCCCC(=O)CCCCC(C)(CO)c1ccccc1 (stereo unspecified) |  |  |  |  |  |  | 1 | Change (Rattus norvegicus [9]): 18%; Change (Rattus norvegicus [10]): -8%; Change (Rattus norvegicus [11]): -18%; Change (Rattus norvegicus [12]): -5%; Change (Rattus norvegicus [13]): 17%; Change (Rattus norvegicus [14]): -8%
5 | Cc1ccc(C(C)(CCCCC(=O)CCCCC(C)(C(=O)O)c2ccc(C)cc2)C(=O)O)cc1 (stereo unspecified) |  |  |  |  |  |  |  | IC50 [8]: < 300 µM; Change (Rattus norvegicus [9]): -11%; Change (Rattus norvegicus [10]): 12%; Change (Rattus norvegicus [11]): 0%; Change (Rattus norvegicus [12]): 10%; Change (Rattus norvegicus [13]): 0%; Change (Rattus norvegicus [14]): 47%
6 | CC(C)(CO)Cc1cccc(C(=O)c2cccc(CC(C)(C)CO)c2)c1 | -29 | -8 | 1 | -11 | -14 | -5 | 52 | 
7 | CC(C)(CCCCCCCC(=O)CCCCCCCC(C)(C)C(=O)O)C(=O)O | -85 | -63 | 44 | 86 | -81 | -45 | 5 | 
8 | CC(CCCC(=O)CCCC(C)(C(=O)O)c1ccccc1)(C(=O)O)c1ccccc1 (stereo unspecified) | 10 | 27 | -4 | 12 | 36 | 65 |  | inhibition at 300 µM [7]: < 50%
9 | CC(C)(CCCCCC(=O)CCCCC(C)(C)C(=O)O)C(=O)O | -65 | -62 | 240 | 72 | -30 | -51 | 3 | 
10 | CC(C)(CCCCC(=O)CCCC(C)(C)C(=O)O)C(=O)O |  |  |  |  |  |  | 8 | Change (Rattus norvegicus [9]): -2%; Change (Rattus norvegicus [10]): 23%; Change (Rattus norvegicus [11]): 7%; Change (Rattus norvegicus [12]): 4%; Change (Rattus norvegicus [13]): -17%; Change (Rattus norvegicus [14]): 93%
11 | CC(C)(CCCCCCC(=O)CCCCCCC(C)(C)C(=O)O)C(=O)O |  |  |  |  |  |  | 9 | 
12 | CC(CO)(CCCCCC(=O)CCCCCC(C)(CO)c1ccccc1)c1ccccc1 (stereo unspecified) | 24 | 1 | 2 | 10 | 29 | 9 | 93 | 
13 | CC(C)(CO)CCCC(=O)CCCC(C)(C)CO | -31 | 10 | 24 | 2 | -22 | 28 | 27 | 
14 | CC(C)(CO)CCCCCC(=O)CCCCCC(C)(C)CO | -92 | -92 | 77 |  | -91 | -88 | 3 | 
15 | CC(C)(Cc1cccc(C(=O)c2cccc(CC(C)(C)C(=O)O)c2)c1)C(=O)O |  |  |  |  |  |  |  | Change (Rattus norvegicus [17]): -24%; Change (Rattus norvegicus [18]): 7%; Change (Rattus norvegicus [19]): 2%; Change (Rattus norvegicus [20]): 7%; Change (Rattus norvegicus [21]): -43%; Change (Rattus norvegicus [22]): 34%
16 | CC(C)(CO)CCCCCCC(=O)CCCCCCC(C)(C)CO |  |  |  |  |  |  | 2 | Change (Rattus norvegicus [23]): -50%
17 | CC(C)(CO)CCCCCC(=O)CCCCC(C)(C)CO | -85 | -87 | 78 | 78 | -70 | -78 | 2 | 
18 | Cc1ccc(C(C)(CO)CCCCC(=O)CCCCC(C)(CO)c2ccc(C)cc2)cc1 (stereo unspecified) |  |  |  |  |  |  |  | IC50 [8]: < 300 µM; Change (Rattus norvegicus [9]): 15%; Change (Rattus norvegicus [10]): 0%; Change (Rattus norvegicus [11]): -3%; Change (Rattus norvegicus [12]): -2%; Change (Rattus norvegicus [13]): 61%; Change (Rattus norvegicus [14]): 46%
19 | CC(CCCCC(=O)CCCCC(C)(C(=O)O)c1ccccc1)(C(=O)O)c1ccccc1 (stereo unspecified) | -36 | -8 | 43 | 45 | 36 | 79 |  | inhibition at 300 µM [7]: < 50%
20 | CC(C)Cc1ccc(C(C)(CCCCC(=O)CCCCC(C)(C(=O)O)c2ccc(CC(C)C)cc2)C(=O)O)cc1 (stereo unspecified) | -63 | -66 | 11 | 62 | -40 | -44 |  | IC50 [8]: < 300 µM
21 | CC(CO)(CCCC(=O)CCCC(C)(CO)c1ccccc1)c1ccccc1 (stereo unspecified) | -20 | -17 | -14 | -11 | -18 | -32 |  | IC50 [8]: < 300 µM
22 | CC(C)OC(=O)C(C)(C)Oc1ccc(C(=O)c2ccc(Cl)cc2)cc1 [FENOFIBRATE] | 6 | -8 | -41 | -14 | 19.8 | 11.6 |  | 
23 | CCCCCCCCCCCCCCSCC(=O)O [TETRADECYLTHIOACETIC ACID] |  |  |  |  |  |  | 43 | 
